The assay is described as follows: Inhibition of Porphyromonas gingivalis gamma-carbonic anhydrase expressed in Escherichia coli preincubated for 15 mins by stopped flow CO2 hydration assay. In short, it runs like this: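 CO2 hydration followed by stopped-flow with phenol red (0.2 mM) read at 557 nm. Buffer was 20 mM Hepes pH 7.4 with 20 mM NaBF4 for ionic strength, and CO2 was 1.7–17 mM. Initial rates came from ≥6 traces of the first 5–10% of reaction over 10–100 s, with uncatalyzed rate subtracted. Inhibitor was diluted in water from 10 mM stock and preincubated with enzyme 15 min at rt. KI came from nonlinear least squares plus Cheng–Prusoff, mean of ≥3 determinations.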

`CC(C)(C)OC(=O)NCCCC(=O)Nc1cccc(S(N)(=O)=O)c1` registered a Ki of 1.24 µM.
The compound `CC(C)(C)OC(=O)NCCCC(=O)NCCc1ccc(S(N)(=O)=O)cc1` showed a Ki of 0.233 µM. This Ki lies about 5.3-fold lower than the previous one.
In the case of `COC(=O)C(CCCCNC(=O)OCc1ccccc1)NC(=O)c1ccc(S(N)(=O)=O)cc1` (stereo not given), affinity was put at a Ki of 0.0854 µM.
On to `CC(=O)NC(CCCCN/C(=N/C(=O)OC(C)(C)C)NC(=O)OC(C)(C)C)C(=O)NCc1ccc(S(N)(=O)=O)cc1` (stereo not given), for which the Ki worked out at 0.0776 µM.
Turning to `CC(C)(C)OC(=O)NCCCC(=O)NCc1ccc(S(N)(=O)=O)cc1`, affinity was put at a Ki of 0.49 µM.
Turning to `CC(=O)NC(CCCCN)C(=O)NCc1ccc(S(N)(=O)=O)cc1` (stereo not given), the inhibition constant Ki came out at 0.0741 µM.
On to `CC(=O)NC(CCCCNC(=N)N)C(=O)NCc1ccc(S(N)(=O)=O)cc1` (stereo not given), for which the inhibitory constant (Ki) came to 0.0807 µM.
`CC(C)(C)OC(=O)/N=C(\NCCCC(=O)NCCc1ccc(S(N)(=O)=O)cc1)NC(=O)OC(C)(C)C` gave a Ki of 0.0906 µM.
The compound `CC(=O)NC(CCCCNC(=O)OC(C)(C)C)C(=O)Nc1cccc(S(N)(=O)=O)c1` (stereo not given) gave a Ki of 0.0542 µM.
Next, `NCCCC(=O)NCc1ccc(S(N)(=O)=O)cc1`: 0.0427 µM; `CC(=O)NC(CCCCNC(=O)OC(C)(C)C)C(=O)NCCc1ccc(S(N)(=O)=O)cc1` (stereo not given): 0.312 µM; `CC(=O)NC(CCCCNC(=O)OC(C)(C)C)C(=O)NCc1ccc(S(N)(=O)=O)cc1` (stereo not given): 0.089 µM.
`CC(=O)NC(CCCCNC(=N)N)C(=O)NCCc1ccc(S(N)(=O)=O)cc1` (stereo not given) yielded an inhibition constant (Ki) of 0.37 µM.
With `N=C(N)NCCCC(=O)NCc1ccc(S(N)(=O)=O)cc1`, the inhibitory constant (Ki) came to 0.887 µM.
In the case of `N=C(N)NCCCC(=O)NCCc1ccc(S(N)(=O)=O)cc1`, the Ki worked out at 0.0401 µM. Compared with the last compound, the Ki is about 22-fold lower.
For the compound `CC(=O)NC(CCCCN/C(=N/C(=O)OC(C)(C)C)NC(=O)OC(C)(C)C)C(=O)NCCc1ccc(S(N)(=O)=O)cc1` (stereo not given), the affinity corresponds to a Ki of 0.0608 µM. This Ki is about 1.5-fold higher than that of the compound before.
As for `CC(C)(C)OC(=O)NCCCC(=O)Nc1ccc(S(N)(=O)=O)cc1`, the affinity corresponds to a Ki of 0.056 µM.
For `NCCCC(=O)NCCc1ccc(S(N)(=O)=O)cc1`, the inhibition constant Ki stood at 0.0659 µM.
`CC(C)(C)OC(=O)/N=C(\NCCCC(=O)NCc1ccc(S(N)(=O)=O)cc1)NC(=O)OC(C)(C)C` gave a Ki of 0.074 µM.
`CC(=O)NC(CCCCN)C(=O)NCCc1ccc(S(N)(=O)=O)cc1` (stereo not given) displayed a Ki of 0.0705 µM.
